Active and inactive are the calls of the source. No cut-off for these calls is given here.
Assays:
Mus musculus [1] = assay: Anesthetic activity in iv dosed drug naive Kunming mouse assessed as loss of righting reflex; format: functional
Outline: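 Male KM mice (20-30 g), at least 20 drug-naïve animals per drug, given a tail-vein bolus over ~10 s. Anaesthesia scored as loss of righting reflex. ED50 found by the up-and-down method and analysed by Dixon–Mood to give the median effective dose with 95% CI.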

[2] = Toxicity in iv dosed drug naive Kunming mouse; format: organism-based; settings: in vivo
Outline: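 Male KM mice (20-30 g), at least 20 drug-naïve animals per drug, given a tail-vein bolus over ~10 s. LD50 found by the up-and-down method.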

[3] = Therapeutic index, ratio of LD50 for toxicity in iv dosed drug naive Kunming mouse to ED50 for anesthetic activity in iv dosed drug naive Kunming mouse assessed as loss of righting reflex; format: organism-based; settings: in vivo, read-out: Ratio LD50/ED50
Outline: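 TI = LD50/ED50. Both values come from tail-vein bolus (~10 s) dosing of male KM mice (20-30 g, at least 20 drug-naïve per drug) by the up-and-down method. The ED50 end point is loss of righting reflex.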

[4] = Toxicity in iv dosed drug naive Kunming mouse assessed as mouse survival dosed at 2 times anesthetic ED50; format: organism-based; settings: in vivo
Outline: (§1)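 Ten drug-naïve male KM mice (20-30 g) per drug received 2×ED50 by tail-vein injection. Onset is timed from end of injection to appearance of LORR. Duration is timed from LORR appearance to its recovery. Survival is recorded over the 10 mice.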

Mus musculus [5] = assay: Anesthetic activity in iv dosed drug naive Kunming mouse assessed as time from end of injection to appearance of loss of righting reflex dosed at 2 times anesthetic ED50; format: functional; outline: as §1
[6] = Drug metabolism in iv dosed drug naive Kunming mouse assessed dose of propofol released from prodrugs dosed at 2 times anesthetic ED50; format: ADME, organism-based; settings: in vivo
Outline: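 Propofol delivered at 2×ED50 is calculated as (MW propofol/MW prodrug)×(2×ED50) mg/kg from the tail-vein ED50 in KM mice.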

[7] = Stability in water at 10 mg/ml incubated for 4 hrs by HPLC analysis; format: physicochemical; settings: buffer
Outline: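 Aqueous solutions (10 mg/ml) held at 30 °C for 4 h before the plasma hydrolysis studies, n=3.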

[8] = Stability in Kunming mouse plasma assessed as drug decomposition at 100 ug/ml incubated up to 120 mins by HPLC analysis; format: ADME, cell-free; settings: 2 h
Outline: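 Mouse blood was heparinised at sampling and centrifuged at 3500×g for 5 min at 4 °C to obtain plasma. A 10 mg/ml aqueous stock was diluted 1:100 into plasma, giving a final 100 μg/ml, and shaken at 37 °C for 2 h. The read-out was the percentage of propofol released, given as mean ± SD. Water stability (30 °C, 4 h, n=3) was checked beforehand.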

[9] = Solubility in water measured per 100 ml; format: physicochemical; settings: buffer
[10] = Drug metabolism in Kunming mouse plasma assessed as propofol release at 100 ug/ml incubated up to 120 mins by HPLC analysis relative to control; format: ADME, cell-free; settings: 2 h
[11] = Solubility in water; format: physicochemical
[12] = Stability in Kunming mouse plasma assessed as drug decomposition at 100 ug/ml incubated for 2 hrs by HPLC analysis; format: ADME, cell-free

For `CC(C)c1cccc(C(C)C)c1OC(=O)CN1CCOCC1`, the ED50 (Mus musculus [1]) was 36.6 mg/kg, the LD50 [2] was 75 mg/kg and the selectivity ratio [3] was 2.1. For the same compound, the survival [4] was 30%, the Time (Mus musculus [5]) was 12 s and the Drug metabolism [6] was 42.7 mg/kg.
For `CC(C)c1cccc(C(C)C)c1OCOP(=O)([O-])[O-].[Na+].[Na+]` [FOSPROPOFOL DISODIUM], the ED50 (Mus musculus [1]) was 105 mg/kg, the LD50 [2] was 288 mg/kg and the selectivity ratio [3] was 2.8. For the same compound, the survival [4] was 100%, the Time (Mus musculus [5]) was 46.4 s and the Drug metabolism [6] was 112.7 mg/kg.
In the case of `CC(C)c1cccc(C(C)C)c1OC(=O)OC(C(=O)[O-])C(=O)[O-].[Na+].[Na+]`, the Stability [7] is reported as “Stable”, the Stability [8] is reported as “Stable” and the ED50 (Mus musculus [1]) is reported as “inactive”.
In the case of `CC(C)c1cccc(C(C)C)c1O` [PROPOFOL], the LD50 [2] is reported as 52.2 mg/kg, the selectivity ratio [3] is reported as 4.5 and the survival [4] is reported as 100%. For the same compound, the Time (Mus musculus [5]) was 1 s, the Drug metabolism [6] was 23.4 mg/kg and the solubility [9] was 1.53 ×10⁻² g.
For `CC(C)c1cccc(C(C)C)c1OC(=O)OCC(=O)[O-].[Na+]`, the Stability [7] was “Stable” and the ED50 (Mus musculus [1]) was “inactive”.
For `CC(C)c1cccc(C(C)C)c1OC(=O)COC(=O)CN1CCCCC1.Cl`, the ED50 (Mus musculus [1]) was 22.3 mg/kg, the LD50 [2] was 91.4 mg/kg and the selectivity ratio [3] was 4.1. The survival [4] was 100%, the Time (Mus musculus [5]) was 3 s and the Drug metabolism [6] was 22 mg/kg. It also gave a solubility [9] of 85.86 g.
For `CC(C)c1cccc(C(C)C)c1OC(=O)COC(=O)CN1CCCC1.Cl`, the ED50 (Mus musculus [1]) was 25.2 mg/kg, the LD50 [2] was 92.1 mg/kg and the selectivity ratio [3] was 3.6. It also gave a survival [4] of 100%, a Time (Mus musculus [5]) of 4 s and a Drug metabolism [6] of 23.4 mg/kg. For the same compound, the solubility [9] was 83.96 g.
`CC(C)c1cccc(C(C)C)c1OC(=O)COC(=O)CN.Cl` gave an ED50 (Mus musculus [1]) of 34.3 mg/kg, an LD50 [2] of 89.2 mg/kg and a selectivity ratio [3] of 2.6. It also gave a survival [4] of 10%, a Time (Mus musculus [5]) of 9.1 s and a Drug metabolism [6] of 37.1 mg/kg.
For `CC(C)c1cccc(C(C)C)c1OC(=O)COC(=O)CN1CCOCC1.Cl`, the Drug metabolism [10] was “Metabolite_Detected”, the ED50 (Mus musculus [1]) was 28.1 mg/kg and the LD50 [2] was 132 mg/kg. The selectivity ratio [3] was 4.7, the survival [4] was 100% and the Time (Mus musculus [5]) was 3.1 s. The Drug metabolism [6] was 25.1 mg/kg and the solubility [9] was 76.33 g.
Work on `CC(C)c1cccc(C(C)C)c1OC(=O)COC(=O)C1CCCCN1.Cl` (stereo not given) yielded an ED50 (Mus musculus [1]) of 20.8 mg/kg, an LD50 [2] of 54.4 mg/kg and a selectivity ratio [3] of 2.6. For the same compound, the survival [4] was 20%, the Time (Mus musculus [5]) was 10.6 s and the Drug metabolism [6] was 19.3 mg/kg.
`CC(C)c1cccc(C(C)C)c1OC(=O)CNCC(=O)O.Cl` gave a solubility [11] of less than 10 mg/mL.
In the case of `CC(C)c1cccc(C(C)C)c1OC(=O)COC(C(=O)[O-])C(=O)[O-].[Na+].[Na+]`, the ED50 (Mus musculus [1]) is reported as “inactive” and the Stability [12] is reported as “Stable”.
With `CC(C)c1cccc(C(C)C)c1OC(=O)OC(CC(=O)[O-])C(=O)[O-].[Na+].[Na+]` (stereo not given) the Stability [7] was “Stable”, the Stability [8] was “Stable” and the ED50 (Mus musculus [1]) was “inactive”.
`CC(C)c1cccc(C(C)C)c1OC(=O)COC(=O)[C@H](C)N.Cl` showed an ED50 (Mus musculus [1]) of 20.5 mg/kg, an LD50 [2] of 51.9 mg/kg and a selectivity ratio [3] of 2.5. The survival [4] was 50%, the Time (Mus musculus [5]) was 18.2 s and the Drug metabolism [6] was 21.2 mg/kg.
`CC(C)c1cccc(C(C)C)c1OC(=O)COC(=O)C1COCCN1.Cl` (stereo not given) gave an ED50 (Mus musculus [1]) of 30.4 mg/kg, an LD50 [2] of 69.6 mg/kg and a selectivity ratio [3] of 2.3. It also gave a survival [4] of 60%, a Time (Mus musculus [5]) of 6.7 s and a Drug metabolism [6] of 28.1 mg/kg.
For `CC(C)c1cccc(C(C)C)c1OC(=O)COCC(=O)[O-].[Na+]`, the ED50 (Mus musculus [1]) was 65.7 mg/kg, the survival [4] was 100% and the Time (Mus musculus [5]) was 82.3 s. For the same compound, the Drug metabolism [6] was 74 mg/kg and the solubility [11] was less than 20 mg/mL.
In the case of `CC(C)c1cccc(C(C)C)c1OC(=O)COC(=O)CN(C)C.Cl`, the ED50 (Mus musculus [1]) is reported as 40.2 mg/kg, the LD50 [2] is reported as 93.8 mg/kg and the selectivity ratio [3] is reported as 2.3. It also gave a survival [4] of 40%, a Time (Mus musculus [5]) of 4.6 s and a Drug metabolism [6] of 40.1 mg/kg.
In the case of `CC(C)c1cccc(C(C)C)c1OC(=O)CSCC(=O)[O-].[Na+]`, the ED50 (Mus musculus [1]) is reported as 190 mg/kg, the LD50 [2] is reported as 222 mg/kg and the selectivity ratio [3] is reported as 1.2. It also gave a survival [4] of 0%, a Time (Mus musculus [5]) of 20.2 s and a Drug metabolism [6] of 203.6 mg/kg. For the same compound, the Stability [12] was “Stable”.
Compound `CNCC(=O)OCC(=O)Oc1c(C(C)C)cccc1C(C)C.Cl` has an ED50 (Mus musculus [1]) of 29.6 mg/kg, an LD50 [2] of 60.8 mg/kg and a selectivity ratio [3] of 2. The survival [4] was 60%, the Time (Mus musculus [5]) was 8 s and the Drug metabolism [6] was 30.7 mg/kg.
In the case of `CC(C)c1cccc(C(C)C)c1OC(=O)COC(=O)CCC(=O)[O-].[Na+]`, the Drug metabolism [10] is reported as “Metabolite_Detected”, the ED50 (Mus musculus [1]) is reported as 73.1 mg/kg and the LD50 [2] is reported as 205 mg/kg. It also gave a selectivity ratio [3] of 2.8, a survival [4] of 80% and a Time (Mus musculus [5]) of 25.5 s. It also gave a Drug metabolism [6] of 75.7 mg/kg.
For `CC(C)c1cccc(C(C)C)c1OC(=O)OCCC(=O)[O-].[Na+]`, the Stability [7] was “Stable” and the ED50 (Mus musculus [1]) was “inactive”.
`CC(C)c1cccc(C(C)C)c1OC(=O)COC(=O)CC(=O)[O-].[Na+]` showed an ED50 (Mus musculus [1]) of 75.9 mg/kg, an LD50 [2] of 244 mg/kg and a selectivity ratio [3] of 3.2. It also gave a survival [4] of 100%, a Time (Mus musculus [5]) of 72.2 s and a Drug metabolism [6] of 76 mg/kg.
Work on `CC(C)c1cccc(C(C)C)c1OC(=O)COC(=O)CN1CCN(C)CC1.Cl` yielded an ED50 (Mus musculus [1]) of 40.3 mg/kg, an LD50 [2] of 91.6 mg/kg and a selectivity ratio [3] of 2.3. It also gave a survival [4] of 70%, a Time (Mus musculus [5]) of 2.4 s and a Drug metabolism [6] of 34.8 mg/kg.
